Measured values as given in ChEMBL document CHEMBL1129661, “The chemistry of Pseudomonic acid. 15. Synthesis and antibacterial activity of a series of 5-alkyl, 5-alkenyl, and 5-heterosubstituted oxazoles” (1996).
≈ marks a conversion by molar mass, not a printed value.

Columns and labels:
Streptococcus pneumoniae [1] = assay: Minimal inhibitory concentration of compound against Streptococcus pneumoniae PU7; No bacterial growth; format: functional, organism-based
Summary of the method: (§1)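 Agar dilution method. Each plate was spot-inoculated with 1 µL spots, about 10^6 CFU per spot. Plates were incubated 18-24 h at 37 °C.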

Staphylococcus aureus = assay: Minimal inhibitory concentration against Staphylococcus aureus Oxford NCTC 6571; format: functional; summary of the method: as §1
Haemophilus influenzae [2] = assay: Minimal inhibitory concentration against Haemophilus influenzae Q1; format: functional; summary of the method: as §1
Moraxella catarrhalis [3] = assay: Minimal inhibitory concentration of compound against Moraxella catarrhalis 1502; format: functional; summary of the method: as §1
Streptococcus pyogenes [4] = assay: Minimal inhibitory concentration against Streptococcus pyogenes CN10; format: functional; summary of the method: as §1
Streptococcus pneumoniae [5] = assay: Minimal inhibitory concentration against Streptococcus pneumoniae PU7; format: functional; summary of the method: as §1
Haemophilus influenzae [6] = assay: Minimal inhibitory concentration against Haemophilus influenzae WY21; format: functional; summary of the method: as §1
Streptococcus pyogenes [7] = assay: Minimal inhibitory concentration of compound against Streptococcus pyogenes BCA; format: functional; summary of the method: as §1
Moraxella catarrhalis [8] = assay: Minimal inhibitory concentration of compound against Moraxella catarrhalis H; format: functional; summary of the method: as §1
Haemophilus influenzae [9] = assay: Minimal inhibitory concentration against Haemophilus influenzae H128; format: functional; summary of the method: as §1

| SMILES | MIC (Streptococcus pneumoniae [1]) | MIC (Staphylococcus aureus) | MIC (Haemophilus influenzae [2]) | MIC (Moraxella catarrhalis [3]) | MIC (Streptococcus pyogenes [4]) | MIC (Streptococcus pneumoniae [5]) | MIC (Haemophilus influenzae [6]) | MIC (Streptococcus pyogenes [7]) | MIC (Moraxella catarrhalis [8]) | MIC (Haemophilus influenzae [9]) |
| --- | --- | --- | --- | --- | --- | --- | --- | --- | --- | --- |
| C/C(=C\c1ncc(CO)o1)C[C@@H]1OC[C@H](C[C@@H]2O[C@H]2[C@@H](C)[C@H](C)O)[C@@H](O)[C@H]1O | No growth | 32 µg/mL (≈ 80.5 µM) | 2 µg/mL (≈ 5.03 µM) | 8 µg/mL (≈ 20.1 µM) | 32 µg/mL (≈ 80.5 µM) |  |  |  |  |  |
| COC(=O)/C=C/c1cnc(/C=C(\C)C[C@@H]2OC[C@H](C[C@@H]3O[C@H]3[C@@H](C)[C@H](C)O)[C@@H](O)[C@H]2O)o1 |  | 2 µg/mL (≈ 4.43 µM) | 0.5 µg/mL (≈ 1.11 µM) |  |  | 1 µg/mL (≈ 2.21 µM) |  | 4 µg/mL (≈ 8.86 µM) |  |  |
| COC(=O)CCCCCCCCc1cnc(/C=C(\C)C[C@@H]2OC[C@H](C[C@@H]3O[C@H]3[C@@H](C)[C@H](C)O)[C@@H](O)[C@H]2O)o1 |  | 4 µg/mL (≈ 7.44 µM) | 4 µg/mL (≈ 7.44 µM) | 64 µg/mL (≈ 119 µM) | 4 µg/mL (≈ 7.44 µM) | 8 µg/mL (≈ 14.9 µM) |  |  |  |  |
| C/C(=C\c1ncc(CCCC(=O)[O-])o1)C[C@@H]1OC[C@H](C[C@@H]2O[C@H]2[C@@H](C)[C@H](C)O)[C@@H](O)[C@H]1O.[Na+] |  | 32 µg/mL |  | 32 µg/mL | 64 µg/mL | 64 µg/mL | 8 µg/mL |  |  |  |
| C/C(=C\c1ncc(C(=O)[O-])o1)C[C@@H]1OC[C@H](C[C@@H]2O[C@H]2[C@@H](C)[C@H](C)O)[C@@H](O)[C@H]1O.[Na+] |  | > 128 µg/mL | > 128 µg/mL | > 128 µg/mL | > 128 µg/mL | > 128 µg/mL |  |  |  |  |
| COC(=O)/C=C\c1cnc(/C=C(\C)C[C@@H]2OC[C@H](C[C@@H]3O[C@H]3[C@@H](C)[C@H](C)O)[C@@H](O)[C@H]2O)o1 |  | 8 µg/mL (≈ 17.7 µM) |  | 8 µg/mL (≈ 17.7 µM) | 16 µg/mL (≈ 35.4 µM) | 16 µg/mL (≈ 35.4 µM) | 0.25 µg/mL (≈ 0.554 µM) |  |  |  |
| COC(=O)c1nc(/C=C(\C)C[C@@H]2OC[C@H](C[C@@H]3O[C@H]3[C@@H](C)[C@H](C)O)[C@@H](O)[C@H]2O)oc1OC |  | > 128 µg/mL | 128 µg/mL (≈ 281 µM) | > 128 µg/mL | > 128 µg/mL | > 128 µg/mL |  |  |  |  |
| C/C(=C\c1ncc(/C=C/C(=O)[O-])o1)C[C@@H]1OC[C@H](C[C@@H]2O[C@H]2[C@@H](C)[C@H](C)O)[C@@H](O)[C@H]1O.[Na+] |  | 64 µg/mL | 16 µg/mL | 16 µg/mL | 64 µg/mL | 64 µg/mL |  |  |  |  |

The remaining lines, values ahead:

| MIC (Streptococcus pneumoniae [1]) | MIC (Staphylococcus aureus) | MIC (Haemophilus influenzae [2]) | MIC (Moraxella catarrhalis [3]) | MIC (Streptococcus pyogenes [4]) | MIC (Streptococcus pneumoniae [5]) | MIC (Haemophilus influenzae [6]) | MIC (Streptococcus pyogenes [7]) | MIC (Moraxella catarrhalis [8]) | MIC (Haemophilus influenzae [9]) | SMILES |
| --- | --- | --- | --- | --- | --- | --- | --- | --- | --- | --- |
|  | 4 µg/mL (≈ 9.4 µM) | 1 µg/mL (≈ 2.35 µM) | 8 µg/mL (≈ 18.8 µM) | 8 µg/mL (≈ 18.8 µM) | 8 µg/mL (≈ 18.8 µM) |  |  |  |  | COC(=O)c1cnc(/C=C(\C)C[C@@H]2OC[C@H](C[C@@H]3O[C@H]3[C@@H](C)[C@H](C)O)[C@@H](O)[C@H]2O)o1 |
|  | 1 µg/mL (≈ 2.14 µM) |  | 2 µg/mL (≈ 4.28 µM) | 0.5 µg/mL (≈ 1.07 µM) | 4 µg/mL (≈ 8.56 µM) | 1 µg/mL (≈ 2.14 µM) |  |  |  | COC(=O)CCCc1cnc(/C=C(\C)C[C@@H]2OC[C@H](C[C@@H]3O[C@H]3[C@@H](C)[C@H](C)O)[C@@H](O)[C@H]2O)o1 |
|  | 8 µg/mL (≈ 18 µM) | 0.13 µg/mL (≈ 0.293 µM) |  | 8 µg/mL (≈ 18 µM) | 4 µg/mL (≈ 9.02 µM) |  |  | 16 µg/mL (≈ 36.1 µM) |  | CC[S+]([O-])c1cnc(/C=C(\C)C[C@@H]2OC[C@H](C[C@@H]3O[C@H]3[C@@H](C)[C@H](C)O)[C@@H](O)[C@H]2O)o1 (some centres undefined) |
|  | 8 µg/mL (≈ 18.7 µM) | 1 µg/mL (≈ 2.34 µM) | 8 µg/mL (≈ 18.7 µM) | 4 µg/mL (≈ 9.36 µM) | 8 µg/mL (≈ 18.7 µM) |  |  |  |  | CCSc1cnc(/C=C(\C)C[C@@H]2OC[C@H](C[C@@H]3O[C@H]3[C@@H](C)[C@H](C)O)[C@@H](O)[C@H]2O)o1 |
|  | 8 µg/mL (≈ 17.4 µM) |  | 16 µg/mL (≈ 34.8 µM) | 8 µg/mL (≈ 17.4 µM) | 16 µg/mL (≈ 34.8 µM) |  |  |  | 8 µg/mL (≈ 17.4 µM) | C/C(=C\c1ncc(Oc2ccccc2)o1)C[C@@H]1OC[C@H](C[C@@H]2O[C@H]2[C@@H](C)[C@H](C)O)[C@@H](O)[C@H]1O |
